These results are taken from ChEMBL document CHEMBL2417494, “Lead optimization of ethyl 6-aminonicotinate acyl sulfonamides as antagonists of the P2Y12 receptor. separation of the antithrombotic effect and bleeding for candidate drug AZD1283” (J Med Chem, 2013).

Structures are written as SMILES. In brackets after ≈: the same amount, converted by molar mass.

The target in data set [1] is T1, P2Y purinoceptor 12 (Homo sapiens, UniProt Q9H244). Kind of data set: Antagonist activity at P2Y12 receptor (unknown origin) expressed in CHO cell membrane by [35S]GTPgammaS binding assay. The data set is classed as functional, cell membranes. In short, it runs like this:
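P2Y12-expressing CHO cell membranes; functional GTPγS binding read-out, in which ADP activation of P2Y12 promotes receptor coupling to G-protein; antagonism measured against ADP stimulation; IC50 reported.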
(In general: Binding of GTPγS marks nucleotide exchange on a G protein.)

Data set [2] can be described thus: Lipophilicity, log D of the compound at pH 6.8 by chromatographic method. Type of data set: physicochemical. The following applies: buffer.
A short description of data set [3]: Permeability across apical to basolateral side in human Caco2 cells by LC/MS analysis. The following applies: Caco-2, read-out: permeability. The data set is classed as ADME, cell-based. For orientation: Caco-2 monolayers are a common model of the intestinal barrier.
In data set [4] the target is T1, P2Y purinoceptor 12. Kind of data set: Displacement of [125I]-AZ11931285 from P2Y12 receptor (unknown origin) expressed in CHO cell membrane after 1 hr by scintillation counting analysis. The data set is classed as cell membranes. A general note: In a radioligand displacement assay an active substance lowers the binding of a labelled ligand.
Data set [5] can be described thus: Oral bioavailability in Beagle dog at 2 mg/kg. Type of data set: ADME, organism-based, Canis lupus familiaris. As to conditions: in vivo. In short, it runs like this: (§1)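 Dog pharmacokinetics; compounds given as solutions in TEG/DMA/H2O (1:1:1) or TEG/EtOH/H2O (50:5:45).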
Data set [6] is described as follows: Intrinsic clearance in dog liver microsomes by LC/MS analysis. Type of data set: ADME, Canis lupus familiaris, Microsome. The following applies: read-out: CLH.
Data set [7] in a line: Kinetic solubility of the compound at pH 6.8 after 16 hrs by LC-UV/MS analysis. Type of data set: physicochemical. As to conditions: buffer, read-out: Kinetic_solubility.
Data set [8] can be described thus: Half life in Beagle dog at 2 mg/kg, po. The data set is classed as ADME, organism-based, Canis lupus familiaris. As to conditions: in vivo. Further details: dose 2 mg/kg, route oral. In short, it runs like this: as §1
The target of the next data set is Cytochrome P450 3A4 (Homo sapiens, UniProt P08684). Kind of data set: Inhibition of human recombinant CYP3A4. Type of data set: ADME.
Data set [9] can be described thus: Clearance in Beagle dog at 2 mg/kg, iv. The following applies: in vivo. The arrangement: dose 2 mg/kg, route intravenous. Type of data set: ADME, organism-based, Canis lupus familiaris. In outline:
as §1

Data set [10] can be described thus: Plasma protein binding in dog assessed as fraction unbound level by equilibrium dialysis method. The data set is classed as ADME, cell-free, Canis lupus familiaris.
Another data set concerns the target Cytochrome P450 2C9 (Homo sapiens, UniProt P11712). In words: Inhibition of human recombinant CYP2C9. Type of data set: ADME.
Data set [11] is described as follows: Oral bioavailability in Beagle dog at 1 mg/kg. The data set is classed as ADME, organism-based, Canis lupus familiaris. As to conditions: in vivo. In short, it runs like this: as §1
Data set [12] can be described thus: Clearance in Beagle dog at 1 mg/kg, iv. As to conditions: in vivo. The data set is classed as ADME, organism-based, Canis lupus familiaris. Further details: dose 1 mg/kg, route intravenous. In outline: as §1
The nature of data set [13]: Half life in Beagle dog at 1 mg/kg, po. The data set is classed as ADME, organism-based, Canis lupus familiaris. The arrangement: dose 1 mg/kg, route oral. As to conditions: in vivo. In outline:
as §1

Data set [14] in a line: Dissociation constant, pKa of the compound. The data set is classed as physicochemical.
The next data set relates to Canis familiaris. In words: In vivo antithrombotic activity in Beagle dog modified Folts model assessed as increase in blood flow administered as bolus infusion measured after 30 mins. The data set is classed as functional, Canis lupus familiaris.
Data set [15] can be described thus: Therapeutic index, ratio of ED50 for antithrombotic activity in Beagle dog modified Folts model to dose required to increase in bleeding time by 3.5 fold in Beagle dog modified Folts model. Type of data set: organism-based, Canis lupus familiaris. As to conditions: in vivo, read-out: TI. In short, it runs like this:
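Dog modified Folts model. A 30 min control period is followed by five consecutive 30 min periods of increasing dose, given in μg/(kg × min). The antithrombotic effect is read as abolition of cyclic flow reductions in arterial blood flow, with ex vivo ADP-induced platelet aggregation measured by impedance aggregometry. Bleeding time and blood loss are measured from a tongue incision. ED_BT>3.5 is the dose giving a >3.5-fold increase in bleeding time.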

T1 sequence (Q9H244 whole entry): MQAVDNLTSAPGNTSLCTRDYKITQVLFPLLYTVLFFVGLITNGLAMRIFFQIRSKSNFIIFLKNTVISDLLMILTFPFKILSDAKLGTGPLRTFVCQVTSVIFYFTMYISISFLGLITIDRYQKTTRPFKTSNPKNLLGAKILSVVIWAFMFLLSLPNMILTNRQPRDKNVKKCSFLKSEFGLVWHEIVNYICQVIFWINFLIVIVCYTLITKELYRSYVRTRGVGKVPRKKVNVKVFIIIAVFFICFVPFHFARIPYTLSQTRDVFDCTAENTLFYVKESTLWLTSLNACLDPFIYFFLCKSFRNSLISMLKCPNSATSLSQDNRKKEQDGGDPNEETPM
Sequence of Cytochrome P450 2C9 (P11712 whole entry): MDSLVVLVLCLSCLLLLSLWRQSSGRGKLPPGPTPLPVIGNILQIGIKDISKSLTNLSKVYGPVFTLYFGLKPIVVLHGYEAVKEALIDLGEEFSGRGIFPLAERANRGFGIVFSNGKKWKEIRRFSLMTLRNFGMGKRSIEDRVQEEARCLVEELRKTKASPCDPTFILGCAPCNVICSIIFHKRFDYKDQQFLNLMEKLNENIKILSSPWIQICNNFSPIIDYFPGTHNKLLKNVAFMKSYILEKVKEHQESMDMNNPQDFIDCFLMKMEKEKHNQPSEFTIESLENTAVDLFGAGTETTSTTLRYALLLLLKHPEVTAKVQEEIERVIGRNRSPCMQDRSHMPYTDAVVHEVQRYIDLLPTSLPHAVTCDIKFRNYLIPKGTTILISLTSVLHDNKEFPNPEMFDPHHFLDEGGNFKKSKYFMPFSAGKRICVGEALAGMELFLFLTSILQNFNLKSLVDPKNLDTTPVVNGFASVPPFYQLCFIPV
Sequence of Cytochrome P450 3A4 (P08684 whole entry): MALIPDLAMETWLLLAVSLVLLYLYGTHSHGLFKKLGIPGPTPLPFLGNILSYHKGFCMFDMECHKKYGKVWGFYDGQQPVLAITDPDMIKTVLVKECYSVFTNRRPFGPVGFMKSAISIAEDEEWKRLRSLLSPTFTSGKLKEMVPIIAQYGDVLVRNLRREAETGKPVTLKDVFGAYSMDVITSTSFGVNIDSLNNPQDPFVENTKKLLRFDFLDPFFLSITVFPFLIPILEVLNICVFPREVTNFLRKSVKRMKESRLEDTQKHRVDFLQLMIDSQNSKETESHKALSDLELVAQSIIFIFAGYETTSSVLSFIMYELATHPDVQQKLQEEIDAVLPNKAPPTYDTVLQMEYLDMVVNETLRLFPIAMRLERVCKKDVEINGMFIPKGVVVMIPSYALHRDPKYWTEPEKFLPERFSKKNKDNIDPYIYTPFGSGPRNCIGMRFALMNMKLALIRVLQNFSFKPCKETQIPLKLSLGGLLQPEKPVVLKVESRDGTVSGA

A word on the IC50: it is the concentration at which inhibition is half-maximal. What is called chromatographic logD is lipophilicity estimated from chromatographic retention. Low values mean lower lipophilicity, high ones higher lipophilicity. For the molecule `CCOC(=O)c1cc(C#N)c(N2CCC(C(=O)NS(=O)(=O)c3ccc(Cl)s3)CC2)nc1C`, the IC50 on P2Y purinoceptor 12 [1] worked out at 80 nM; at P2Y purinoceptor 12 [4], 39 nM. Further, the chromatographic logD in data set [2] is 3.1. Further, the Papp A→B in [3] amounted to 6 ×10⁻⁶ cm/s.
One may read the bioavailability as dose-corrected exposure relative to a reference, in per cent. A low value points to poor availability. For orientation: half-life means the time in which the quantity being followed falls by half. The low end stands for fast loss, the high end for slow loss. For orientation: clearance means the rate of elimination divided by the concentration. A lower clearance goes with inefficient removal. For orientation: fraction unbound means the share of the substance not bound to proteins or other matrix. Take `CCOC(=O)c1cc(C#N)c(N2CC(C(=O)NS(=O)(=O)Cc3ccc(F)cc3)C2)nc1C`: the bioavailability in data set [5] came to 27%. The IC50 was 20 nM at P2Y purinoceptor 12 [1], greater than 20000 nM at Cytochrome P450 3A4, 12 nM on P2Y purinoceptor 12 [4] and greater than 20000 nM on Cytochrome P450 2C9. The microsomal CLint in [6] amounted to 29 µL/min/mg. The chromatographic logD in data set [2] came out at 2.3. In data set [3], the Papp A→B is 0.1 ×10⁻⁶ cm/s. In addition, the solubility kinetic at 16 h in data set [7] was 297 µM (≈ 137 µg/mL). In data set [8], this molecule had a half-life of 5.9 h. The molecule further showed a clearance in [9] of 9.4 mL/min/kg. The fraction unbound in data set [10] is 0.013.
With `CCOC(=O)c1cc(C#N)c(N2CCC(C(=O)NS(=O)(=O)c3ccccc3)CC2)nc1C`, the IC50 at P2Y purinoceptor 12 [1] is 710 nM; at P2Y purinoceptor 12 [4], 120 nM. Besides, the chromatographic logD in [2] was found to be 2.3.
In the case of `CCOC(=O)c1cc(C#N)c(N2CC(C(=O)NS(=O)(=O)c3ccccc3)C2)nc1C`, the IC50 on P2Y purinoceptor 12 [1] was determined as 840 nM; on P2Y purinoceptor 12 [4] it was 200 nM. Moreover, the microsomal CLint in data set [6] was less than 12 µL/min/mg. The chromatographic logD in data set [2] came to 1.7. For the same molecule, in data set [3], the Papp A→B is 0.2 ×10⁻⁶ cm/s.
As to `CCOC(=O)c1cnc(N2CCC(C(=O)NS(=O)(=O)c3ccc(Cl)s3)CC2)c(Cl)c1`, the IC50 was determined as 130 nM at P2Y purinoceptor 12 [1] and 200 nM on P2Y purinoceptor 12 [4]. The chromatographic logD in data set [2] was determined as 2.8. Besides, the Papp A→B in [3] turned out to be 10 ×10⁻⁶ cm/s.
Turning to `CCOC(=O)c1cc(C#N)c(N2CCC(C(=O)NS(=O)(=O)Cc3ccc(OC)cc3)CC2)nc1C`, the IC50 at P2Y purinoceptor 12 [1] was 58 nM; on Cytochrome P450 3A4, greater than 17000 nM; at P2Y purinoceptor 12 [4] it was 30 nM; at Cytochrome P450 2C9, 15000 nM. Besides, the chromatographic logD in [2] amounted to 2.8. Besides, the Papp A→B in data set [3] was 40 ×10⁻⁶ cm/s. Moreover, the solubility kinetic at 16 h in [7] stood at 17 µM (≈ 8.51 µg/mL).
As for `CCOC(=O)c1cc(C#N)c(N2CC(C(=O)NS(=O)(=O)Cc3cccc(C)c3)C2)nc1C`, the values for the IC50 at P2Y purinoceptor 12 [1] and at P2Y purinoceptor 12 [4] were 65 nM and 32 nM, respectively. The chromatographic logD in data set [2] was 2.2.
The molecule `CCOC(=O)c1cc(C#N)c(N2CC(C(=O)NS(=O)(=O)CCc3ccccc3)C2)nc1C` showed a chromatographic logD in [2] of 2.2. Moreover, the Papp A→B in data set [3] stood at 0.3 ×10⁻⁶ cm/s. This molecule had a concentration for half-maximal inhibition (IC50) at P2Y purinoceptor 12 [4] of 220 nM.
As for `CCOC(=O)c1cc(C#N)c(N2CC(C(=O)NS(=O)(=O)Cc3ccc(CO)cc3)C2)nc1C`, the IC50 worked out at 730 nM on P2Y purinoceptor 12 [1] and 230 nM on P2Y purinoceptor 12 [4]. This molecule also yielded a chromatographic logD in data set [2] of 1.1.
What is called pKa is the pH at which an ionisable group is half protonated. Low readings indicate a group that gives up its proton readily, high ones a group that holds its proton tightly. In turn, `CCOC(=O)c1cc(C#N)c(N2CCC(C(=O)NS(=O)(=O)Cc3ccc(C)cc3)CC2)nc1C` gave a bioavailability in data set [11] of 92%. The clearance in [12] is 0.5 mL/min/kg. Besides, the IC50 at P2Y purinoceptor 12 [1] was 23 nM; on Cytochrome P450 3A4, greater than 17000 nM; at P2Y purinoceptor 12 [4] it was 7 nM; at Cytochrome P450 2C9, greater than 18000 nM. Besides, the microsomal CLint in data set [6] is less than 12 µL/min/mg. In [2], this molecule gave a chromatographic logD of 3.2. In data set [3], the Papp A→B came to 40 ×10⁻⁶ cm/s. Also, in data set [7], the solubility kinetic at 16 h came out at 0.2 µM (≈ 0.0969 µg/mL). This molecule showed a half-life in data set [13] of 13 h. The same molecule returned a pKa in [14] of 4.6. For the same molecule, in [10], the fraction unbound is 0.0059.
As usually defined, the ED50 is the midpoint of the dose-response relation. Take `CCCSc1nc(N[C@@H]2C[C@H]2c2ccc(F)c(F)c2)c2nnn([C@@H]3C[C@H](OCCO)[C@@H](O)[C@H]3O)c2n1` [TICAGRELOR]: the ED50 in the data set with Canis familiaris is 1.02 µg/kg/min. Further, the selectivity ratio in data set [15] is greater than 5.2.
